In general, Ki refers to the dissociation constant of the complex between target and ligand, obtained from inhibition or displacement. A low value points to higher affinity.

A short description of test [1]: Ratio of Ki for SERT to Ki for DAT. The gist of the method: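 SERT Ki divided by DAT Ki. Both come from [125I]RTI-55 (0.01 nM) binding in pH 7.4 sodium phosphate/BSA buffer with protease inhibitors, run in triplicate for 18–24 h at 4 °C.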
Test [2] addresses Sodium-dependent serotonin transporter (Homo sapiens, UniProt P31645). The test is described as follows: Displacement of [125I]RTI55 from SERT. In a few lines:
(§1)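 [125I]RTI-55 at 0.01 nM (s.a. 2200 Ci/mmol) competitive binding. Drugs and blocker in 55.2 mM sodium phosphate pH 7.4 with 1 mg/mL BSA. Radioligand in the same buffer with chymostatin 25 μg/mL, leupeptin 25 μg/mL, EDTA 100 μM and EGTA 100 μM. Triplicate incubation for 18–24 h at 4 °C (equilibrium), 1 mL final volume. Ki derived.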
On the technique in general: In a radioligand displacement assay an active substance lowers the binding of a labelled ligand.

Test [3] has as its target Sodium-dependent dopamine transporter (Homo sapiens, UniProt Q01959). The test is described as follows: Displacement of [125I]RTI55 from DAT. In a few lines:
as §1

Sequence of Sodium-dependent dopamine transporter (Q01959 whole entry): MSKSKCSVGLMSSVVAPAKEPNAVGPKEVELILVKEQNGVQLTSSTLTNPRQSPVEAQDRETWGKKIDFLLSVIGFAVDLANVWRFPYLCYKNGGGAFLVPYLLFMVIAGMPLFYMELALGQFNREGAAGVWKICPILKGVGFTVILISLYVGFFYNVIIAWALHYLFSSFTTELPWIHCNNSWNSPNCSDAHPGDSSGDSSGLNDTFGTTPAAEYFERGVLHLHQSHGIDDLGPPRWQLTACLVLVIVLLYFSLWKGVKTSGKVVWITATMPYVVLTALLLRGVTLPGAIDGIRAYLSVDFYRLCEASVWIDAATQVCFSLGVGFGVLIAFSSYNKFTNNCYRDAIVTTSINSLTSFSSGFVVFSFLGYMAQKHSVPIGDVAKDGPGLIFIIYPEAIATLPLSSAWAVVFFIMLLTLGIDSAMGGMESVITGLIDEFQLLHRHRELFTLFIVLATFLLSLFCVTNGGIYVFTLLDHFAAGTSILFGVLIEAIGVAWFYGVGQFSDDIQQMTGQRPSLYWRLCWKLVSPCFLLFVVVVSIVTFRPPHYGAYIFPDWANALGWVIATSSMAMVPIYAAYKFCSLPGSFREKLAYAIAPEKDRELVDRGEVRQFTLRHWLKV
Sequence of Sodium-dependent serotonin transporter (P31645 whole entry): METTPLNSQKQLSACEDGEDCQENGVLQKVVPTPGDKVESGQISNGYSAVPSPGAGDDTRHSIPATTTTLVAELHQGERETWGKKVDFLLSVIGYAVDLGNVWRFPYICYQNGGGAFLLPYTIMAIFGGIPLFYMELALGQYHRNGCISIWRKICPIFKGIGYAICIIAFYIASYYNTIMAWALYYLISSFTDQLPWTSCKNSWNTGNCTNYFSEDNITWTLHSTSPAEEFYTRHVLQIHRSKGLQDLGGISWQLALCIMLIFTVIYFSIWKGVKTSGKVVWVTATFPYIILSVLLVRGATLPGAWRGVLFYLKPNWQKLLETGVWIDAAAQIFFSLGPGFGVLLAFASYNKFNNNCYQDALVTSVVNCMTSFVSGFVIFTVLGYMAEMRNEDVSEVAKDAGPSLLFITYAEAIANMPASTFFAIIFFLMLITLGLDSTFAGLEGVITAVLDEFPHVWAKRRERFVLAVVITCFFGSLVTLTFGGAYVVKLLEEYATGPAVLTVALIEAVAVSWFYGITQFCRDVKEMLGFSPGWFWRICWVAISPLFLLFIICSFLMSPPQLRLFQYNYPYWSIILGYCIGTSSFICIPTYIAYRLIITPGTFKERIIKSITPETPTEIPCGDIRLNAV

For `O[C@H](Cc1ccccc1)CN1CCN(CCOC(c2ccc(F)cc2)c2ccc(F)cc2)CC1`, the Ratio Ki in test [1] was found to be 13. Also, the results for the Ki in test [2] and in test [3] were 160 nM and 12 nM, respectively.

For the compound `CC(O)(CCN1CCN(CCOC(c2ccc(F)cc2)c2ccc(F)cc2)CC1)c1ccccc1` (centres undefined), in test [1], the Ratio Ki stood at 39. Moreover, in test [2], affinity was put at a Ki of 150 nM.

As for `O[C@@H](Cc1ccccc1)CN1CCN(CCOC(c2ccccc2)c2ccccc2)CC1`, the Ratio Ki in test [1] amounted to 957. Besides, the Ki was determined as 2200 nM in test [2] and 2.3 nM in test [3].

`CC(Cc1ccccc1)CN1CCN(CCOC(c2ccc(F)cc2)c2ccc(F)cc2)CC1` (single isomer, unassigned; (-)) [listing 1 of 2 here]: the Ratio Ki in test [1] was 11.

In the case of `O=C(Cc1ccccc1)CN1CCN(CCOC(c2ccc(F)cc2)c2ccc(F)cc2)CC1`, in test [1], the Ratio Ki is 38. In test [2], this compound registered a Ki of 250 nM.

For `Fc1ccc(C(OCCN2CCN(C[C@@H](F)Cc3ccccc3)CC2)c2ccc(F)cc2)cc1`, the Ratio Ki in test [1] was 109. The Ki in test [2] was determined as 290 nM.

Regarding `CC(Cc1ccccc1)CN1CCN(CCOC(c2ccc(F)cc2)c2ccc(F)cc2)CC1` (single isomer, unassigned; (-)) [listing 2 of 2 here], the Ki in test [2] is 190 nM.

In the case of `Fc1ccc(C(OCCN2CCN(C[C@H](F)Cc3ccccc3)CC2)c2ccc(F)cc2)cc1`, in test [1], the Ratio Ki is 25. In test [2], this compound registered a Ki of 540 nM.

On to `CC(Cc1ccccc1)CN1CCN(CCOC(c2ccc(F)cc2)c2ccc(F)cc2)CC1` (stereo in doubt; (+)-7) [listing 1 of 2 here], for which the Ratio Ki in test [1] is 7.

Consider `Fc1ccc(C(OCCN2CCN(CCc3ccccc3)CC2)c2ccc(F)cc2)cc1`, for which the Ratio Ki in test [1] worked out at 5. The values for the Ki in test [2] and in test [3] were 36 nM and 8 nM, respectively.

As for `C=C(Cc1ccccc1)CN1CCN(CCOC(c2ccc(F)cc2)c2ccc(F)cc2)CC1`, the Ratio Ki in test [1] was determined as 4. This compound came in with a Ki in test [2] of 430 nM.

Turning to `CO[C@H](Cc1ccccc1)CN1CCN(CCOC(c2ccc(F)cc2)c2ccc(F)cc2)CC1`, in test [1], the Ratio Ki came out at 9. Further, the Ki in test [2] turned out to be 250 nM.

Consider `N[C@@H](Cc1ccccc1)CN1CCN(CCOC(c2ccc(F)cc2)c2ccc(F)cc2)CC1`, for which, in test [1], the Ratio Ki turned out to be 2. The compound further yielded a Ki in test [2] of 88 nM.

Consider `O[C@H](Cc1ccccc1)CN1CCN(CCOC(c2ccccc2)c2ccccc2)CC1`, for which the Ratio Ki in test [1] was 72. For the same compound, the Ki in test [2] amounted to 1800 nM; in test [3], 25 nM.

Regarding `CC(O)(CCN1CCN(CCOC(c2ccccc2)c2ccccc2)CC1)c1ccccc1` (centres undefined), in test [1], the Ratio Ki is 254. This compound also showed a Ki in test [2] of 1800 nM.

On to `CO[C@@H](Cc1ccccc1)CN1CCN(CCOC(c2ccc(F)cc2)c2ccc(F)cc2)CC1`, for which, in test [1], the Ratio Ki was determined as 8. This compound also registered an inhibition constant (Ki) in test [2] of 220 nM.

With `C=C(Cc1ccccc1)CN1CCN(CCOC(c2ccccc2)c2ccccc2)CC1`, the Ratio Ki in test [1] is 8. Also, in test [2], the Ki is 3300 nM.

In the case of `CC(O)(Cc1ccccc1)CN1CCN(CCOC(c2ccc(F)cc2)c2ccc(F)cc2)CC1` (centres undefined), the Ratio Ki in test [1] stood at 6. Moreover, in test [2], the Ki was 310 nM.

As for `FC[C@@H](Cc1ccccc1)N1CCN(CCOC(c2ccc(F)cc2)c2ccc(F)cc2)CC1`, the Ratio Ki in test [1] is 2. This compound also showed an inhibition constant (Ki) in test [2] of 190 nM.

`C=C(CCN1CCN(CCOC(c2ccccc2)c2ccccc2)CC1)c1ccccc1`: the Ratio Ki in test [1] stood at 59. The Ki in test [2] was determined as 1800 nM.

`CC(Cc1ccccc1)CN1CCN(CCOC(c2ccc(F)cc2)c2ccc(F)cc2)CC1` (stereo in doubt; (+)-7) [listing 2 of 2 here] came in with a Ki in test [2] of 120 nM.

As for `CC(O)(Cc1ccccc1)CN1CCN(CCOC(c2ccccc2)c2ccccc2)CC1` (centres undefined), in test [1], the Ratio Ki worked out at 14. For the same compound, in test [2], the affinity, expressed as Ki, was 2000 nM.

As to `FC[C@H](Cc1ccccc1)N1CCN(CCOC(c2ccc(F)cc2)c2ccc(F)cc2)CC1`, the Ratio Ki in test [1] amounted to 0.8. The Ki in test [2] worked out at 110 nM.

`O=C(Cc1ccccc1)CN1CCN(CCOC(c2ccccc2)c2ccccc2)CC1`: the Ratio Ki in test [1] was 250. Besides, the affinity in test [2], expressed as Ki, was 2500 nM.

For the compound `O=C(CN1CCN(CCOC(c2ccccc2)c2ccccc2)CC1)c1ccccc1`, in test [1], the Ratio Ki is 3. Also, the Ki in test [2] came out at 1400 nM.

Take `O=C(CN1CCN(CCOC(c2ccc(F)cc2)c2ccc(F)cc2)CC1)c1ccccc1`: the Ratio Ki in test [1] stood at 2. For the same compound, the affinity in test [2] corresponds to a Ki of 88 nM.

Regarding `O[C@@H](Cc1ccccc1)CN1CCN(CCOC(c2ccc(F)cc2)c2ccc(F)cc2)CC1`, the Ratio Ki in test [1] was 307. Moreover, the results for the Ki in test [2] and in test [3] were 230 nM and 0.75 nM, respectively.

Take `N[C@H](Cc1ccccc1)CN1CCN(CCOC(c2ccc(F)cc2)c2ccc(F)cc2)CC1`: in test [1], the Ratio Ki was 1. In test [2], this compound returned a Ki of 22 nM.

Regarding `C=C(CCN1CCN(CCOC(c2ccc(F)cc2)c2ccc(F)cc2)CC1)c1ccccc1`, in test [1], the Ratio Ki stood at 11. In test [2], this compound yielded a Ki of 190 nM.

These data come from ChEMBL document CHEMBL1149914 (J Med Chem, 2008).
